How the values were obtained:
Aromatase [1] = biological target: T1, Aromatase (Homo sapiens, UniProt P11511); assay: Inhibition of aromatase in human placental microsomes at 20 ug/ml by radiometric method relative to control; parameters: species or system Placenta; scale not given: the % may be the effect or the level left; details: read-out: Activity
T1 sequence (P11511 whole entry): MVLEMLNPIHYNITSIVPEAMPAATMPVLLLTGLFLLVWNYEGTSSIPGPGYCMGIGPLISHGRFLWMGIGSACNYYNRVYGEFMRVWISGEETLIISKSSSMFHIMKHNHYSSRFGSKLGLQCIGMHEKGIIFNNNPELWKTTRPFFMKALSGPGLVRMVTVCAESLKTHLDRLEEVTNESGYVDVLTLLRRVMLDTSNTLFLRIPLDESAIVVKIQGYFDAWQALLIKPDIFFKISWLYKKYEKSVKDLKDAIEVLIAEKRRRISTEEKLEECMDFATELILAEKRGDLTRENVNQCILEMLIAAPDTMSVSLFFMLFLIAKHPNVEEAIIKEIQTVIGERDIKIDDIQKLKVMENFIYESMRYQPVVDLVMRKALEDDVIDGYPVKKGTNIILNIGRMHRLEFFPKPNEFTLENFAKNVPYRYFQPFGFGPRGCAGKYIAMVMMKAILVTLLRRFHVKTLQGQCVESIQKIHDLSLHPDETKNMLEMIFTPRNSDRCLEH
In short: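 Human term placental microsomes (50 µg) with sample at 20 µg/mL, 100 nM [1β-3H]androstenedione, 0.1 M K phosphate pH 7.0, 5% propylene glycol, NADPH-regenerating system; 37 °C, 15 min, CHCl3 quench and extraction; aqueous 3H2O counted; triplicate.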

Aromatase [2] = biological target: T1, Aromatase; assay: Inhibition of aromatase in human placental microsomes by radiometric method; parameters: species or system Placenta
In short: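 Placental microsomal aromatase (50 µg), 100 nM [1β-3H]androstenedione, pH 7.0 phosphate buffer, 5% propylene glycol, NADPH-regenerating system, 37 °C for 15 min; 3H2O in the aqueous phase counted after CHCl3 extraction, boiled-enzyme background. Eight inhibitor concentrations spanning 1–100 µM; IC50 by nonlinear regression.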

Aromatase [3] = biological target: T1, Aromatase; assay: Inhibition of aromatase in human SKBR3 cells at 100 uM relative to control; type: cell-based; parameters: scale not given: the % may be the effect or the level left; details: SK-BR-3, human; read-out: Activity
In short: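 Test agents at 100 µM on aromatase-overexpressing SK-BR-3 cells in T-25 flasks, serum-free DMEM/F12 with albumin/transferrin/insulin, triplicate, 24 h exposure (0.1% DMSO negative control, 10 nM letrozole positive control). Medium replaced with 50 nM androstenedione plus 2 µCi [1β-3H]androstenedione, 6 h; released 3H2O scintillation-counted, corrected for blanks and DNA-based cell count; percent control activity.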

Aromatase [4] = biological target: T1, Aromatase; assay: Inhibition of aromatase in human SKBR3 cells at 10 nM relative to control; type: cell-based; parameters: scale not given: the % may be the effect or the level left; details: SK-BR-3, human; read-out: Activity
In short: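 SK-BR-3 human breast cancer cells (aromatase-overexpressing), grown subconfluent in T-25 flasks, medium switched to serum-free DMEM/F12 with albumin, transferrin, insulin; treated in triplicate 24 h (0.1% DMSO negative control). Then 50 nM androstenedione plus 2 µCi [1β-3H]androstenedione for 6 h; 3H2O counted after TCA, CHCl3 and charcoal cleanup; normalized to DNA-determined cell number, expressed as percent control activity.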

activity at 20 µg/mL (Aromatase [1]) [%] | IC50 (Aromatase [2]) [µM] | activity at 100 µM (Aromatase [3]) [%] | activity at 0.01 µM (Aromatase [4]) [%] | Structure (SMILES)
83.2 | – | – | – | CCCCCCCCCCCCCCCC(=O)O [PALMITIC ACID]
49.5 | 44.2 | 92.8 | – | CC/C=C\C/C=C\C/C=C\CCCCCCCC(=O)O [LINOLENIC ACID]
12.4 | 33.2 | 98.2 | – | CC/C=C\C/C=C\C/C=C\C/C=C\C/C=C\C/C=C\CCC(=O)O [DOCONEXENT]
66.7 | – | – | – | CCCCCCCCCCCCCC(=O)O [MYRISTIC ACID]
– | – | – | 3.9 | N#Cc1ccc(C(c2ccc(C#N)cc2)n2cncn2)cc1 [LETROZOLE]
15.7 | 16.8 | 94.4 | – | CC/C=C\C/C=C\C/C=C\C/C=C\C/C=C\CCCCCC(=O)O [DOCOSAPENTAENOIC ACID]
30.2 | 53.2 | 138 | – | CC/C=C\C/C=C\C/C=C\C/C=C\C/C=C\CCCC(=O)O [ICOSAPENT]
19.5 | 32.7 | 99.3 | – | CCCCCCCC/C=C\CCCCCCCC(=O)O [OLEIC ACID]
76.2 | – | – | – | CCCCCCCCCCCCCCC(=O)O [PENTADECANOIC ACID]

Structure (SMILES) | activity at 20 µg/mL (Aromatase [1]) [%] | IC50 (Aromatase [2]) [µM] | activity at 100 µM (Aromatase [3]) [%] | activity at 0.01 µM (Aromatase [4]) [%]
CCCCC/C=C\C/C=C\C/C=C\C/C=C\CCCC(=O)O [ARACHIDONIC ACID] | 11.5 | 28.2 | 147 | –
CCCCC/C=C\C/C=C\CCCCCCCC(=O)O [LINOLEIC ACID] | 22.5 | 48 | 148 | –
CCCCCCCCCCCCCCCCCC(=O)O [STEARIC ACID] | 89.4 | – | – | –

— ChEMBL document CHEMBL1157337, “Interference by naturally occurring fatty acids in a noncellular enzyme-based aromatase bioassay” (J Nat Prod, 2006)
